# From ChEMBL document CHEMBL4390656, “Shooting three inflammatory targets with a single bullet: Novel multi-targeting anti-inflammatory glitazones” (Eur J Med Chem, 2019)
# The source made the active and inactive calls. No cut-off for these calls is given here.
# How the values were obtained:
# [1] = target: T1, Peroxisome proliferator-activated receptor gamma (Homo sapiens) (UniProt P37231); test: Transactivation of GAL4 DBD-fused human PPARgamma LBD expressed in HEK293 cells at 10 uM after 24 hrs by luciferase reporter gene assay relative to pioglitazone; format: cell-based
# T1 sequence (whole entry): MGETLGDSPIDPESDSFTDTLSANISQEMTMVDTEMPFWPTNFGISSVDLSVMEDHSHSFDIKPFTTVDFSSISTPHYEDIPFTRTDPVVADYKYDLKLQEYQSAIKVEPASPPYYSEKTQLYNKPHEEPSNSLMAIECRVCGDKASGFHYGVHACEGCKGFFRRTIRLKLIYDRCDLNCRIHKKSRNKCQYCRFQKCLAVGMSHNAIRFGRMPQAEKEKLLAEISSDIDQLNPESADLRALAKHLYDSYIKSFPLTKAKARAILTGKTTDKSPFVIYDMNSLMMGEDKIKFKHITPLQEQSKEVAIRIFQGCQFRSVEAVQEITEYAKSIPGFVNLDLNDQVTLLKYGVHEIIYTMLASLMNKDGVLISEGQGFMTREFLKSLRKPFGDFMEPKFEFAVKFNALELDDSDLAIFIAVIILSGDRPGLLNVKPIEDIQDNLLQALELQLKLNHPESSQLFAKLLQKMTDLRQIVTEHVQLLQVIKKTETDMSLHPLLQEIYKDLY
# Procedure, shortened: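 HEK293(T) cells transiently co-transfected with a Gal4 DBD–human PPARγ LBD hybrid and a Gal4 UAS-driven Renilla luciferase reporter. […] Luciferase activity normalized to Renilla and expressed as fold induction over vehicle; triplicates, repeated at least three times.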
# [2] = Inhibition of soya bean 15-LOX by colorimetric lipoxygenase inhibitor screening assay kit method; design: species or system Glycine max
# Procedure, shortened: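 Soybean 15-LOX activity measured with a colorimetric lipoxygenase inhibitor screening kit per the kit instructions.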
# THP-1 [3] = test: Inhibition of PMA-induced human THP1 monocytes differentiation in to macrophages assessed as macrophage metabolic activity preincubated for 6 hrs before PMA stimulation
# [4] = target: T2, Prostaglandin G/H synthase 1 (Ovis aries, UniProt P05979); test: Inhibition of ovine COX1 catalytic activity using arachidonic acid as substrate pre-incubated for 10 mins followed by substrate addition and measured after 2 mins by ELISA method
# T2 sequence (P05979 whole entry): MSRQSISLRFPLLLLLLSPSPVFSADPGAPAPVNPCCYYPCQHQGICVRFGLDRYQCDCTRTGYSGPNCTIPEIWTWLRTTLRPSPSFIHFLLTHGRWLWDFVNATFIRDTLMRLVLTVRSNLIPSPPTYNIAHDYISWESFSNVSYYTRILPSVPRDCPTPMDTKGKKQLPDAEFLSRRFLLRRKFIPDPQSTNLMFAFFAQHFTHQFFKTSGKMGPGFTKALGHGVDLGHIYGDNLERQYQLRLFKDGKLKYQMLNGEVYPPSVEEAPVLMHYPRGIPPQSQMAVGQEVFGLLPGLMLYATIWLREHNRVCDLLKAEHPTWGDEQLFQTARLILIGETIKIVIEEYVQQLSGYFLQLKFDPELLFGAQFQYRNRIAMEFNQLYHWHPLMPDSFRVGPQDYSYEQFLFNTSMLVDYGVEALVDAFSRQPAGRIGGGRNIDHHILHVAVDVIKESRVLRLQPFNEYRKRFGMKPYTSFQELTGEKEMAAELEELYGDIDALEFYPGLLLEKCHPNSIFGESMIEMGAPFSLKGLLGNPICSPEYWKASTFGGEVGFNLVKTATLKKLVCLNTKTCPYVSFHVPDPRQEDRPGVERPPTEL
# Rattus norvegicus [5] = organism: Rattus norvegicus; test: Antidiabetic activity in Wistar rat hemi-diaphragm at 2 mg assessed as increase in insulin-induced glucose uptake by GOD/POD enzymatic method; format: functional, tissue-based
# Procedure, shortened: (§1)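 Wistar rats (150-250 g), fasted overnight, euthanized under ether; diaphragms removed and halved, each half weighed. Glucose in the working solution measured before and after incubation, and uptake taken as initial minus final content at 2 mg drug; expressed as mg/dl/45 min, mean ± SEM.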
# Rattus norvegicus [6] = organism: Rattus norvegicus; test: Antidiabetic activity in Wistar rat hemi-diaphragm at 2 mg assessed as increase in glucose uptake in absence of insulin by GOD/POD enzymatic method; format: functional, tissue-based; procedure, shortened: as §1
# THP-1 [7] = test: Inhibition of PMA-induced human THP1 monocytes differentiation in to macrophages assessed as macrophage metabolic activity up to 300 uM preincubated for 6 hrs before PMA stimulation; format: functional, cell-based
# Procedure, shortened: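 THP-1 cells grown in RPMI-1640 with 10% FBS and seeded at 2×10^5 cells/ml. Drug concentrations applied for 6 h before differentiation with PMA 25 ng/ml for 24 h; wells washed 3x with PBS. Attached cells quantified by MTS viability readout, with a no-PMA blank, normalized to DMSO-pretreated PMA cells. Viability at each drug concentration checked separately over 30 h.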
# Rattus norvegicus [8] = test: Antiinflammatory activity in rat acute inflammation model assessed as inhibition of formalin-induced paw edema at 5 mg/kg, po measured after 4 hrs relative to control; format: functional
# Procedure, shortened: (§2)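 Adult female albino rats, 150-250 g, acclimatized 1 week. Compounds given orally at 5 mg/kg body weight; percentage edema inhibition measured after 4 h. Celecoxib and diclofenac sodium served as positive controls.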
# Rattus norvegicus [9] = test: Antiinflammatory activity in rat acute inflammation model assessed as inhibition of formalin-induced paw edema at 5 mg/kg, po measured after 4 hrs relative to celecoxib; format: functional; procedure, shortened: as §2
smiles,measurement,setting,value
COc1ccc(-n2cc(COc3ccc(/C=C4\SC(=O)NC4=O)cc3)nn2)cc1,Activity,[1],25 to 45%
O=C1NC(=O)/C(=C/c2ccc(OCc3cn(-c4ccc(Br)cc4)nn3)cc2)S1,Activity,[1],25 to 45%
O=c1c(O)c(-c2ccc(O)c(O)c2)oc2cc(O)cc(O)c12 [QUERCETIN],IC50,[2],3.27 µM
O=C(O)Cc1ccccc1Nc1c(Cl)cccc1Cl [DICLOFENAC],IC50,THP-1 [3],143 µM
O=C1NC(=S)S/C1=C\c1ccc(OCc2cn(CC(=O)c3ccc(Br)cc3)nn2)cc1,IC50,[4],14.9 µM
same,IC50,[2],4.34 µM
same,Activity,Rattus norvegicus [5],Active
same,Activity,Rattus norvegicus [6],Active
CCc1ccc(CCOc2ccc(CC3SC(=O)NC3=O)cc2)nc1 (centres undefined),inhibition,THP-1 [7],inactive
same,Activity,Rattus norvegicus [5],Active
same,Activity,Rattus norvegicus [6],Active
O=C1NC(=O)/C(=C/c2ccc(OCc3cn(Cc4ccc(Br)cc4)nn3)cc2)S1,Activity,[1],25 to 45%
O=C1NC(=O)/C(=C/c2ccc(OCc3cn(CC(=O)c4ccc(Cl)cc4)nn3)cc2)S1,IC50,[4],10.9 µM
CC(Cc1ccc(O)c(O)c1)C(C)Cc1ccc(O)c(O)c1 (centres undefined) [NORDIHYDROGUAIARETIC ACID],IC50,[2],10.2 µM
O=C(O)Cc1ccccc1Nc1c(Cl)cccc1Cl [DICLOFENAC SODIUM],inhibition in vivo at 5 mg/kg,Rattus norvegicus [8],52.1%
same,inhibition in vivo at 5 mg/kg,Rattus norvegicus [9],205%
O=C1NC(=O)/C(=C/c2ccc(OCc3cn(CC(=O)c4ccc(Br)cc4)nn3)cc2)S1,IC50,[4],13.6 µM
same,IC50,[2],4.97 µM
same,Activity,Rattus norvegicus [5],Active
same,Activity,Rattus norvegicus [6],Active
O=C1NC(=S)S/C1=C\c1ccc(OCc2cn(CC(=O)c3ccc(Cl)cc3)nn2)cc1,IC50,[4],12.4 µM
same,IC50,[2],4.22 µM
C#CCOc1ccc(/C=C2\SC(=S)NC2=O)cc1,Activity,[1],25 to 45%
Cc1ccc(-c2cc(C(F)(F)F)nn2-c2ccc(S(N)(=O)=O)cc2)cc1 [CELECOXIB],inhibition in vivo at 5 mg/kg,Rattus norvegicus [8],36.8%
